Source: PubChem BioAssay
NPY-Y1 antag – blocks the human neuropeptide Y Y1 receptor | P25929 | HEK293-CNG Y1 cells, membrane potential fluorescence; NPY at EC95, then isoproterenol | inhibition, % at 3.6 µM | actives 1% (n = 200,000) | AID 1040;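 active means inhibition above the campaign mean inhibition of all tested compounds plus 3 SD, cut at about 20% in these data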;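 further: 0% = DMSO wells given NPY plus isoproterenol and 100% = isoproterenol alone without NPY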
Target sequence (P25929 whole entry, looked up): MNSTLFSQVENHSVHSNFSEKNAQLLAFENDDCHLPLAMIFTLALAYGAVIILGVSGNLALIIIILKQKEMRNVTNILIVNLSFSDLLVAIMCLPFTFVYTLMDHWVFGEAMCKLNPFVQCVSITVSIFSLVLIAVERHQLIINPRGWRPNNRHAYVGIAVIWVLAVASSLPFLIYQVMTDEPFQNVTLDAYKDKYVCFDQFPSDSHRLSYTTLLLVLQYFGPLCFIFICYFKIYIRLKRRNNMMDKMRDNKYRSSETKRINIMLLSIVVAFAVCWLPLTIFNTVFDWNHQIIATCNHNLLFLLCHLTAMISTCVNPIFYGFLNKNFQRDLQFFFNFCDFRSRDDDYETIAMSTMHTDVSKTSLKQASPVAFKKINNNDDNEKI
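Material: HEK293 Y1/CNG channel cell line; also added: NPY (25 nM), isoproterenol (1 µM), Ro 20-1724 (25 µM); doses: one concentration, 3.6 µM, in 0.4% DMSO; schedule: compound incubation 1 h at room temperature, readout 45 min post-stimulation; technique: membrane potential fluorescence; measure: fluorescence ratio normalized to % inhibition between controls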
NPY-Y2 PAM-ag – potentiators or agonists of human neuropeptide Y receptor Y2 | cells expressing NPY-Y2, potentiator/agonist read-out | activation, % at 3.6 µM | actives 0.45% (n = 220,000) | AID 1359; in the data active means activation above about 27%;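 further: cells stimulated with NPY near EC25 plus isoproterenol at EC100; 0% = vehicle plus submaximal agonist and 100% = vehicle plus saturating agonist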
Target sequence (P49146 whole entry, looked up): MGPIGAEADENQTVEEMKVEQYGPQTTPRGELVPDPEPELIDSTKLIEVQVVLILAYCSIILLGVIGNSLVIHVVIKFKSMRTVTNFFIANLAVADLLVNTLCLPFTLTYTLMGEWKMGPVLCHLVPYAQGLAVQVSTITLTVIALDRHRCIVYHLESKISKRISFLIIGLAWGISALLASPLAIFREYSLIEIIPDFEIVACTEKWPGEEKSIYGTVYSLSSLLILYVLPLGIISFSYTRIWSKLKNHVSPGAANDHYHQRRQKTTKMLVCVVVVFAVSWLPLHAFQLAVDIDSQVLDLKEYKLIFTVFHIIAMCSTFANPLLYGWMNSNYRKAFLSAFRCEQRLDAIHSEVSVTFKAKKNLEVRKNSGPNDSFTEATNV
RAM network inh – yeast RAM network inhibition. S. cerevisiae dse1pr::URA3 reporter, 5-FOA growth OD615, 2 d; analog-sensitive cbk1-as2 kinase mutant strain. inhibition, % at 50 µM. actives 1.8% (n = 190,000). AID 868;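 active means inhibition above a set limit, 3 SD over mean compound inhibition, cut at about 8.4% in these data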;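 further: 0% = DMSO-only wells with no growth and 100% = 10 µM 1-NA-PP1 full growth; inhibition rescues growth on 5-FOA so higher OD means more RAM inhibition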
NPY-Y1 PAM-ag – potentiates or activates human NPY-Y1 receptor; P25929; NPY-Y1 expressing cells, potentiator/agonist activation; activation, % at 3.6 µM; actives 0.37% (n = 220,000); AID 1304; in the data active means activation above about 33%, passing the limit was not always enough;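 further: cells stimulated with NPY at EC10 then isoproterenol at EC100; 0% = low agonist plus stimulus and 100% = saturating agonist plus stimulus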
NPY-Y2 antag – blocks the human neuropeptide Y Y2 receptor; P49146; NPY-Y2 expressing cells, antagonist mode; inhibition, % at 2.7 µM; actives 0.99% (n = 140,000); AID 793; in the data active means inhibition above about 17%;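 further: 0% = vehicle with agonist challenge and 100% = reference antagonist with challenge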
Insulin prom inh – TRM-6 insulin promoter activity inhibition; TRM-6 cells, insulin promoter-eGFP reporter, imaging; reporter expression induced with tamoxifen; inhibition, % at 2 µM; actives 0.9% (n = 130,000); AID 1273;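 active means inhibition above the mean plus 3 SD, with well images judged a real hit on visual review, cut at about 60% in these data, passing the limit was not always enough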
NPY-Y1 confirm – human NPY-Y1 potentiation or agonism, confirmation; shares compounds with NPY-Y1 PAM-ag; cell-based NPY-Y1 potentiator/agonist assay; activation, % at 3.6 µM; actives 20% (n = 280); AID 1546; in the data active means activation above about 45%;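 further: cells challenged with NPY at its EC10 plus isoproterenol stimulus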
NPY-Y2 counter – potentiates or activates NPY-Y2, counter-screen for NPY-Y1 hits | AID 1649 | HEK293-CNG cells, membrane-potential fluorescence (FLIPR), 1536-well | actives 20% (n = 280) | shares compounds with NPY-Y1 PAM-ag | activation, % at 3.6 µM; in the data active means activation above about 33%
NPY-Y1 ag – human NPY-Y1 agonism as potentiator counter-screen; shares compounds with NPY-Y1 PAM-ag; HEK293 Y1-CNGC, membrane potential fluorescence, agonist mode; activation, % at 3.6 µM; actives 50% (n = 280); AID 1697;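 active means percent activation above the mean of DMSO-only control wells plus 3 SD of those wells, cut at about 18% in these data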;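 further: cells challenged with isoproterenol plus Ro 20-1724 with no NPY in test wells; Y1 agonism lowers isoproterenol-driven cAMP and reduces probe fluorescence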
NPY-Y2 agonist – counter-screen for NPY-Y1 potentiators or agonists: agonists of NPY-Y2; shares compounds with NPY-Y1 PAM-ag; HEK293 Y2-CNGC, membrane potential fluorescence, agonist mode; activation, % at 3.6 µM; actives 67% (n = 280); AID 1698;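 active means activation above the solvent-only control wells' mean plus 3 SD, cut at about 11% in these data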;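 further: 0% = DMSO with isoproterenol and 100% = 40 nM NPY maximal response; agonism lowers cAMP so well fluorescence drops in active wells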
CNGC counter – CNG channel inhibition, counter-screen for NPY-Y1 potentiators. inhibition, % at 3.6 µM. shares compounds with NPY-Y1 PAM-ag. AID 1704. HEK293-CNG parental, isoproterenol cAMP, membrane potential fluorescence. actives 42% (n = 280);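 active means inhibition above the mean of stimulated solvent-only control wells plus 3 SD, cut at about 22% in these data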;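 further: 0% = isoproterenol-stimulated DMSO wells and 100% = unstimulated DMSO wells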
* hit, by the source's call; · = no result shown. Shown are actives, neighbours in structure and some others; about 3.8% of the full set was active somewhere.

SMILES | NPY-Y1 antag | NPY-Y2 PAM-ag | RAM network inh | NPY-Y1 PAM-ag | NPY-Y2 antag | Insulin prom inh | NPY-Y1 confirm | NPY-Y2 counter | NPY-Y1 ag | NPY-Y2 agonist | CNGC counter
CN(C)S(=O)(=O)c1ccc(C(=O)OCC(=O)Nc2ccccc2OC(F)F)cc1 | -0.8 | -7.3 | 1.9 | -4.5 | 0.4 | -18.3 | · | · | · | · | ·
Cc1cccc(C(=O)NC2=NCCS2)c1 | 6.5 | 0.1 | 0.5 | 5.5 | · | -28.6 | · | · | · | · | ·
Cc1ccccc1OCC(O)CN1CCN(c2ccc(Cl)cc2)CC1 (stereo not given) | · | -38.6 | · | -31.7 | · | · | · | · | · | · | ·
NS(=O)(=O)c1ccc(CCNc2ncnc3c2c(-c2ccccc2)cn3-c2ccc(F)cc2)cc1 | -6.0 | -6.6 | 0.9 | 104.8* | -0.6 | 16.7 | 6.4 | -2.1 | -5.1 | 2.7 | 4.5
CC(C)OCc1c(C(=O)Nc2nccs2)oc2ccccc12 | 4.8 | -17.0 | 4.3 | 1.9 | · | -58.3 | · | · | · | · | ·
O=C(O)c1cc(-c2ccc(Cl)s2)[nH]n1 | · | -31.2 | · | -23.5 | · | · | · | · | · | · | ·
CC(Oc1cc(C(F)(F)F)cc(C(F)(F)F)c1)C(=O)NC(N)=O (stereo not given) | -12.9 | 23.6 | 0.5 | 49.4* | 3.0 | -24.2 | 45.6* | 28.6 | 34.1* | 31.8* | 35.6*
COc1c(Cl)cc(C(=O)Nc2ccccc2C(=O)O)cc1Cl | -0.9 | -1.7 | 2.6 | 4.0 | 2.6 | 23.3 | · | · | · | · | ·
O=C1c2cccc3c(N4CCCCC4)ccc(c23)C(=O)N1c1ccccc1O | 0.5 | -13.2 | 3.5 | -14.1 | · | · | · | · | · | · | ·
CC(C)(C)Nc1nc(Cl)nc(N(C#N)CN2C(=O)c3ccccc3S2(=O)=O)n1 | -2.1 | 8.7 | -0.3 | 64.7* | · | 17.9 | 45.7* | 28.3 | 38.7* | 28.8* | 21.8*
COc1ccc(S(=O)(=O)Cc2ccc(C(=O)NCCCN(C)c3ccccc3)o2)cc1 | 3.1 | 2.4 | 1.6 | -18.9 | 1.4 | · | · | · | · | · | ·
O=C(CCC1CC(=O)Nc2ccccc21)NCc1ccc(F)cc1 (stereo not given) | 4.2 | -25.7 | 1.3 | 67.7* | -2.3 | 21.1 | -0.3 | -2.1 | -1.5 | -5.5 | 1.4
O=C(Nc1ccc(F)cc1)Nc1cc(S(=O)(=O)N2CCOCC2)ccc1N1CCCC1 | 10.9 | -2.5 | 2.1 | -1.3 | · | · | · | · | · | · | ·
O=C(NCC1CCCO1)C(c1cccs1)N(Cc1ccccc1Cl)C(=O)c1ccc(-c2ccccc2)[nH]1 (stereo not given) | -1.1 | 20.7 | 3.9 | 5.5 | -1.9 | -46.0 | · | · | · | · | ·
Cn1c(C(C#N)C2=C(Cl)C(=O)N(c3ccccc3)C2=O)nc2ccccc21 (stereo not given) | -17.3 | 29.9 | 5.2 | 36.0* | -6.8 | · | 70.5* | 59.6* | 83.3* | 72.5* | 57.6*
CCN(Cc1ccccc1)C(=O)c1c[nH]c2ccc(S(=O)(=O)N(C)CCC#N)cc2c1=O | -5.7 | 2.6 | 1.7 | -3.1 | -0.5 | 33.3 | · | · | · | · | ·
CCOc1ccc(N2C(=O)C(CC(=O)Nc3ccc(F)cc3)N(Cc3ccccn3)C2=S)cc1 (stereo not given) | -11.7 | 10.8 | 1.1 | 42.1* | · | -107.1 | 46.8* | 32.3 | 35.1* | 46.5* | 41.0*
COc1ccc(CCNC(=O)c2cc(=O)n(C)c(=O)n2C)cc1OC | 0.2 | -10.5 | 2.1 | -12.4 | · | · | · | · | · | · | ·
CCOC(=O)N1CCN(C(=O)CN(C2CCCCC2)S(=O)(=O)c2c(C)cc(C)cc2C)CC1 | 2.7 | -21.1 | 0.1 | 70.9* | 1.4 | -75.0 | -6.5 | -4.8 | -12.6 | 4.3 | -8.4
O=C(COc1ccc(S(=O)(=O)NC2CCCCC2)cc1Cl)N1CCN(c2ccccc2)CC1 | -5.5 | 15.0 | 3.8 | 41.3* | -4.2 | -33.3 | 8.4 | 7.7 | -0.6 | 8.7 | 12.7
O=c1c(Cc2ccccc2)c(O)ccn1Cc1ccco1 | 2.8 | 2.7 | 0.8 | -0.1 | · | 5.0 | · | · | · | · | ·
CO/N=C/C(=N\Nc1ccccc1)C(=O)c1ccccc1 | 14.2 | -2.2 | 2.0 | 2.6 | · | 7.7 | · | · | · | · | ·
COC(=O)c1ccc(NC(=O)CN2CCN(c3ccccc3C)CC2)cc1 | 13.0 | 9.7 | -0.4 | 54.2* | 10.2 | 7.7 | -37.4 | -25.9 | -22.1 | -4.2 | -26.6
CN1CCC(Oc2ccc(Sc3ccccc3)cc2)CC1 | 6.5 | 7.7 | 0.4 | -17.0 | 7.8 | -30.8 | · | · | · | · | ·
CCOC(=O)C(C)(C)N(Cc1cccc(C)c1)S(=O)(=O)c1ccc(Cl)c([N+](=O)[O-])c1 | -9.1 | 27.4 | 11.1* | 66.0* | -3.4 | · | 33.9 | 28.6 | 38.7* | 30.7* | 46.1*
SMILES | NPY-Y1 antag | NPY-Y2 PAM-ag | RAM network inh | NPY-Y1 PAM-ag | NPY-Y2 antag | Insulin prom inh | NPY-Y1 confirm | NPY-Y2 counter | NPY-Y1 ag | NPY-Y2 agonist | CNGC counter
CC1CCN(c2ncnc3ccccc23)CC1 | -5.9 | -6.1 | 0.9 | 40.3* | 2.5 | -11.1 | -17.8 | -5.2 | -22.6 | -10.0 | -3.5
CCOC(=O)c1c(C)[nH]c(C(=O)OCC(=O)NC(C)(C)C)c1C | -5.0 | 18.6 | -0.2 | -1.2 | · | -67.6 | · | · | · | · | ·
COc1ccc(C)cc1N=Nc1ccc(O)c2ncccc12 | -10.0 | 19.7 | 0.3 | 47.4* | · | · | 48.8* | 41.9* | 56.5* | 53.1* | 50.5*
CC(C)N=C1NN=C(c2ccc(Cl)c(Cl)c2)CS1 | 0.7 | 8.8 | 1.2 | 49.1* | · | -23.5 | -1.3 | -3.0 | -4.3 | 2.1 | 4.1
O=C(Nc1ccc(OC(F)F)c(Cl)c1)c1ccccn1 | -1.5 | -3.4 | 3.1 | 39.4* | · | -75.0 | 9.7 | -4.4 | -9.0 | -10.0 | 1.4
Cc1ccc2nc(SCC(=O)c3ccc(O)cc3O)[nH]c2c1 | · | -36.5 | · | 1.7 | · | · | · | · | · | · | ·
CCOC(=O)/C=C/C(=O)Nc1ccc(Oc2ccccc2)cc1 | -10.5 | 6.0 | 4.4 | 38.6* | · | · | 17.9 | 11.9 | 16.5 | 18.8* | 25.2*
N#C/C(=C(/O)c1ccc([N+](=O)[O-])s1)c1nc2ccccc2[nH]1 | · | 26.9 | · | 48.3* | · | · | 14.5 | 22.2 | 1.7 | 28.5* | -6.4
Cc1ccc(OCC(=O)N/N=C2/SCC(=O)N2Cc2ccccc2)cc1 | -0.7 | 1.8 | 3.4 | -4.4 | 1.2 | 2.6 | · | · | · | · | ·
N#C/C(=C(/O)c1cc2ccccc2o1)c1nc2ccccc2s1 | · | 9.6 | · | 49.1* | · | · | -2.2 | 5.9 | 2.3 | 10.5* | 13.8
